Source: ChEMBL document CHEMBL1629486, “Antimicrobial, antitumor and 5α-reductase inhibitor activities of some hydrazonoyl substituted pyrimidinones” (Eur J Med Chem, 2010)

Legend:
Assay type in all cases: functional
Bacillus subtilis = test: Antimicrobial activity against Bacillus subtilis at 1 to 5 ug/ml by agar well diffusion method
How it was run: (§1)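 Agar well diffusion against bacteria and fungi. Inhibition zone is scored beyond the control: ++ 0.6–1.0 cm, + 0.1–0.5 cm, 0 no inhibition.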

MCF7 = test: Growth inhibition of human MCF7 cells assessed as cell growth at 1 M after 48 hrs by sulforhodamine B assay; parameters: scale not given: the % may be the effect or the level left
How it was run: (§2)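 NCI 60-cell screen at a single high dose. Cells are grown in RPMI 1640 with 5% FBS and 2 mM L-glutamine, then plated at 5000–40,000 cells/well and held 24 h at 37 °C in 5% CO2 at 100% humidity. Drug is then added and plates are incubated another 48 h, with SRB staining as read-out. Results are given as growth percent (100 = no inhibition, 0 = no net growth, negative = lethality).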

CAKI-1 = test: Growth inhibition of human Caki1 cells assessed as cell growth at 1 M after 48 hrs by sulforhodamine B assay; parameters: scale not given: the % may be the effect or the level left; how it was run: as §2
NCI/ADR-RES = test: Growth inhibition of human NCI/ADR-RES cells assessed as cell growth at 1 M after 48 hrs by sulforhodamine B assay; parameters: scale not given: the % may be the effect or the level left; how it was run: as §2
T47D = test: Growth inhibition of human T47D cells assessed as cell growth at 1 M after 48 hrs by sulforhodamine B assay; parameters: scale not given: the % may be the effect or the level left
How it was run: (§3)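 NCI 60-cell panel screen, single dose (1.0 M as printed). Cells grown in RPMI 1640 with 5% fetal bovine serum and 2 mM L-glutamine, seeded at 5000–40,000 cells/well, preincubated 24 h at 37 °C in 5% CO2 at 100% humidity, then exposed to compound for 48 h. Sulforhodamine B staining read-out. Result given as growth percent: 100 = no inhibition, 0 = no net growth, negative = lethality.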

NCI-H226 = test: Growth inhibition of human NCI-H226 cells assessed as cell growth at 1 M after 48 hrs by sulforhodamine B assay; parameters: scale not given: the % may be the effect or the level left; how it was run: as §2
A549 = test: Growth inhibition of human A549 cells assessed as cell growth at 1 M after 48 hrs by sulforhodamine B assay; parameters: scale not given: the % may be the effect or the level left; how it was run: as §2
SF-295 = test: Growth inhibition of human SF295 cells assessed as cell growth at 1 M after 48 hrs by sulforhodamine B assay; parameters: scale not given: the % may be the effect or the level left; how it was run: as §3
[1] = Growth inhibition of human Hs 578T cells assessed as cell growth at 1 M after 48 hrs by sulforhodamine B assay; parameters: scale not given: the % may be the effect or the level left; how it was run: as §2
HCT-116 = test: Growth inhibition of human HCT116 cells assessed as cell growth at 1 M after 48 hrs by sulforhodamine B assay; parameters: scale not given: the % may be the effect or the level left; how it was run: as §2
SNB-75 = test: Growth inhibition of human SNB75 cells assessed as cell growth at 1 M after 48 hrs by sulforhodamine B assay; parameters: scale not given: the % may be the effect or the level left; how it was run: as §3
OVCAR-3 = test: Growth inhibition of human OVCAR3 cells assessed as cell growth at 1 M after 48 hrs by sulforhodamine B assay; parameters: scale not given: the % may be the effect or the level left; how it was run: as §2
[2] = system: Syncephalastrum racemosum; test: Antimicrobial activity against Syncephalastrum racemosum at 1 to 5 ug/ml by agar well diffusion method; how it was run: as §1
ACHN = test: Growth inhibition of human ACHN cells assessed as cell growth at 1 M after 48 hrs by sulforhodamine B assay; parameters: scale not given: the % may be the effect or the level left; how it was run: as §2
SN12C = test: Growth inhibition of human SN12C cells assessed as cell growth at 1 M after 48 hrs by sulforhodamine B assay; parameters: scale not given: the % may be the effect or the level left; how it was run: as §3
[3] = Growth inhibition of human […] cells assessed as cell growth at 1 M after 48 hrs by sulforhodamine B assay; parameters: scale not given: the % may be the effect or the level left; how it was run: as §2
UACC-62 = test: Growth inhibition of human UACC62 cells assessed as cell growth at 1 M after 48 hrs by sulforhodamine B assay; parameters: scale not given: the % may be the effect or the level left; how it was run: as §3
TK-10 = test: Growth inhibition of human TK10 cells assessed as cell growth at 1 M after 48 hrs by sulforhodamine B assay; parameters: scale not given: the % may be the effect or the level left; how it was run: as §3
HT-29 = test: Growth inhibition of human HT-29 cells assessed as cell growth at 1 M after 48 hrs by sulforhodamine B assay; parameters: scale not given: the % may be the effect or the level left; how it was run: as §2
SK-MEL-5 = test: Growth inhibition of human SK-MEL-5 cells assessed as cell growth at 1 M after 48 hrs by sulforhodamine B assay; parameters: scale not given: the % may be the effect or the level left; how it was run: as §3
DU-145 = test: Growth inhibition of human DU145 cells assessed as cell growth at 1 M after 48 hrs by sulforhodamine B assay; parameters: scale not given: the % may be the effect or the level left; how it was run: as §2
U-251 = test: Growth inhibition of human U251 cells assessed as cell growth at 1 M after 48 hrs by sulforhodamine B assay; parameters: scale not given: the % may be the effect or the level left; how it was run: as §3
KM12 = test: Growth inhibition of human KM12 cells assessed as cell growth at 1 M after 48 hrs by sulforhodamine B assay; parameters: scale not given: the % may be the effect or the level left; how it was run: as §2
Pseudomonas aeruginosa = test: Antimicrobial activity against Pseudomonas aeruginosa at 1 to 5 ug/ml by agar well diffusion method; how it was run: as §1
RXF 393 = test: Growth inhibition of human RXF393 cells assessed as cell growth at 1 M after 48 hrs by sulforhodamine B assay; parameters: scale not given: the % may be the effect or the level left; how it was run: as §3
Aspergillus fumigatus = test: Antimicrobial activity against Aspergillus fumigatus at 1 to 5 ug/ml by agar well diffusion method; how it was run: as §1
NCI-H322M = test: Growth inhibition of human NCI-H322M cells assessed as cell growth at 1 M after 48 hrs by sulforhodamine B assay; parameters: scale not given: the % may be the effect or the level left; how it was run: as §2
IGROV-1 = test: Growth inhibition of human IGROV1 cells assessed as cell growth at 1 M after 48 hrs by sulforhodamine B assay; parameters: scale not given: the % may be the effect or the level left; how it was run: as §2
Staphylococcus aureus = test: Antimicrobial activity against Staphylococcus aureus at 1 to 5 ug/ml by agar well diffusion method; how it was run: as §1
Penicillium italicum = test: Antimicrobial activity against Penicillium italicum at 1 to 5 ug/ml by agar well diffusion method; how it was run: as §1
A498 = test: Growth inhibition of human A498 cells assessed as cell growth at 1 M after 48 hrs by sulforhodamine B assay; parameters: scale not given: the % may be the effect or the level left; how it was run: as §2
SK-OV-3 = test: Growth inhibition of human SKOV3 cells assessed as cell growth at 1 M after 48 hrs by sulforhodamine B assay; parameters: scale not given: the % may be the effect or the level left; how it was run: as §3
Rattus norvegicus = test: Effect on circulating testosterone and dihydrotestosterone level in sc dosed Sprague-Dawley rat by radioimmunoassay
How it was run: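 Rats were given a range of doses of the 5α-reductase inhibitors. Serum testosterone and DHT were measured by radioimmunoassay with specific antisera, without prior chromatography. Serum (0.5 mL) was extracted with 2 mL peroxide-free diethyl ether by shaking for 60 s. Levels were compared with vehicle-treated controls, and ED50 was derived.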

K562 = test: Growth inhibition of human K562 cells assessed as cell growth at 1 M after 48 hrs by sulforhodamine B assay; parameters: scale not given: the % may be the effect or the level left; how it was run: as §2
HOP-92 = test: Growth inhibition of human HOP92 cells assessed as cell growth at 1 M after 48 hrs by sulforhodamine B assay; parameters: scale not given: the % may be the effect or the level left; how it was run: as §2
HL-60(TB) = test: Growth inhibition of human HL-60(TB) cells assessed as cell growth at 1 M after 48 hrs by sulforhodamine B assay; parameters: scale not given: the % may be the effect or the level left
How it was run: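 NCI 60-cell panel, single-dose screen. Cells grown in RPMI 1640 with 5% fetal bovine serum and 2 mM L-glutamine, seeded at 5000–40,000 cells/well and preincubated 24 h at 37 °C in 5% CO2 before drug. Exposure 48 h, then sulforhodamine B staining. Read-out is growth percent: 100 = no inhibition, 0 = no net growth, negative = lethality.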

SF-268 = test: Growth inhibition of human SF268 cells assessed as cell growth at 1 M after 48 hrs by sulforhodamine B assay; parameters: scale not given: the % may be the effect or the level left; how it was run: as §3

| SMILES | diameter of the inhibition zone (DIZ) (Bacillus subtilis) [cm] | Activity (MCF7) [%] | Activity (CAKI-1) [%] | Activity (NCI/ADR-RES) [%] | Activity (T47D) [%] | Activity (NCI-H226) [%] | Activity (A549) [%] | Activity (SF-295) [%] | Activity [1] [%] | Activity (HCT-116) [%] | Activity (SNB-75) [%] | Activity (OVCAR-3) [%] | diameter of the inhibition zone (DIZ) [2] [cm] | Activity (ACHN) [%] | Activity (SN12C) [%] | Activity [3] [%] | Activity (UACC-62) [%] | Activity (TK-10) [%] | Activity (HT-29) [%] | Activity (SK-MEL-5) [%] | also measured |
| --- | --- | --- | --- | --- | --- | --- | --- | --- | --- | --- | --- | --- | --- | --- | --- | --- | --- | --- | --- | --- | --- |
| Cc1cc(=O)[nH]c(/C(=N/Nc2ccccc2)C(=O)c2ccc(Cl)cc2)n1 | 0 | 90.11 | 103.86 | 105.88 | 77.02 | 108.67 | 92.54 | 75.72 | 83.59 | 86.88 | 128.46 | 97.53 | 0 | 110.63 | 93.24 | 96.57 | 91.99 | 65.49 | 105.27 | 92.44 | Activity (DU-145): 104.88%; Activity (U-251): 106.82%; Activity (KM12): 101.95%; diameter of the inhibition zone (DIZ) (Pseudomonas aeruginosa): 0 cm; Activity (RXF 393): 28.48%; diameter of the inhibition zone (DIZ) (Aspergillus fumigatus): 0 cm; Activity (NCI-H322M): 107.24%; Activity (IGROV-1): 17.65%; diameter of the inhibition zone (DIZ) (Staphylococcus aureus): 0 cm; diameter of the inhibition zone (DIZ) (Penicillium italicum): 0 cm; Activity (A498): 83.96%; Activity (SK-OV-3): 98.31%; ED50 (Rattus norvegicus): 0.211 µg/kg; Activity (K562): 52.73%; Activity (HOP-92): 88.71%; Activity (HL-60(TB)): 50.74%; Activity (SF-268): 117.24% |
| CC(=O)c1ccc(N/N=C(\C(=O)c2ccc(Cl)cc2)c2nc(C)cc(=O)[nH]2)cc1 | 0 | 89.39 | 95 | 93.99 | 75.56 | 111 | 94.61 | 95.38 | 90.12 | 90.39 | 91.94 | 104.16 | 0 | 90.63 | 95.54 | 91.91 | 80.29 | 120.15 | 101.59 | 88.4 | Activity (DU-145): 95.47%; Activity (U-251): 96.78%; Activity (KM12): 100.14%; diameter of the inhibition zone (DIZ) (Pseudomonas aeruginosa): 0 cm; Activity (RXF 393): 94.35%; diameter of the inhibition zone (DIZ) (Aspergillus fumigatus): 0 cm; Activity (NCI-H322M): 100.21%; Activity (IGROV-1): 94.2%; diameter of the inhibition zone (DIZ) (Staphylococcus aureus): 0 cm; diameter of the inhibition zone (DIZ) (Penicillium italicum): 0 cm; Activity (A498): 97.59%; Activity (SK-OV-3): 95.27%; ED50 (Rattus norvegicus): 0.698 µg/kg; Activity (K562): 87.61%; Activity (HOP-92): 97.73%; Activity (HL-60(TB)): 115.14%; Activity (SF-268): 95.91% |
| Cc1ccc(N/N=C(\C(=O)c2ccc(Cl)cc2)c2nc(C)cc(=O)[nH]2)cc1 | 0 | 91.01 | 112.71 | 102.57 | 88.32 | 107.41 | 100.03 | 90.05 | 99.88 | 86.94 | 115.66 | 95.76 | 0 | 99.08 | 99.97 | 85.08 | 90.8 | 136.08 | 110.66 | 82.48 | Activity (DU-145): 102.09%; Activity (U-251): 103.37%; Activity (KM12): 114.61%; diameter of the inhibition zone (DIZ) (Pseudomonas aeruginosa): 0 cm; Activity (RXF 393): 40.73%; diameter of the inhibition zone (DIZ) (Aspergillus fumigatus): 0 cm; Activity (NCI-H322M): 106.17%; Activity (IGROV-1): 7.59%; diameter of the inhibition zone (DIZ) (Staphylococcus aureus): 0 cm; diameter of the inhibition zone (DIZ) (Penicillium italicum): 0 cm; Activity (A498): 107.77%; Activity (SK-OV-3): 115.86%; ED50 (Rattus norvegicus): 0.173 µg/kg; Activity (K562): 91.74%; Activity (HOP-92): 90.99%; Activity (HL-60(TB)): 108.59%; Activity (SF-268): 107.28% |
